{
  "source": "paper PMC3057608",
  "about": "(Cancer research, 2011)",
  "key": {"CAPAN1 cells [1]": {"tested_on": "CAPAN1 cells", "assay": "Clonogenic assay, BRCA2-null cells", "assay_type": "cell-based"}, "HCC1937 cells [2]": {"tested_on": "HCC1937 cells", "assay": "Neutral comet assay, BRCA1-null cells", "assay_type": "cell-based"}, "CAPAN1 cells [3]": {"tested_on": "CAPAN1 cells", "assay": "Neutral comet assay, BRCA2-null cells", "assay_type": "cell-based"}, "HCC1937 cells [4]": {"tested_on": "HCC1937 cells", "assay": "Clonogenic assay, BRCA1-null cells", "assay_type": "cell-based"}, "DNA-PKcs [5]": {"target": "T1, DNA-PKcs (Homo sapiens, UniProt P78527)", "assay": "ELISA of GNFRYLAPP/DNA-PKcs interaction", "assay_type": "binding", "conditions": "pure DNA-PK, 1 μM ATP, sonicated DNA, 37°C 1 h, fluorescence read-out (Fig. 4B)", "procedure,_shortened": "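Bait wells: streptavidin plates coated with 100 ng biotinylated linearized pSP72 or 10 ng biotinylated test peptide (or biotinylated scrambled control), or adsorption plates coated with 250 units pure DNA-PK. After blocking, prey is added for 1 h at 37°C with 1 μM ATP, sonicated DNA (50 ng/μL) and protease/phosphatase inhibitors. Non-biotinylated test or scrambled peptide serves as competitor. DNA-PKcs is read with fluorophore-conjugated antibodies and peptide with FITC-streptavidin (1:500) on a fluorescence plate reader.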"}, "M059J cells": {"tested_on": "M059J cells", "assay": "Nuclear focus formation after irradiation, DNA-PK -/- cells", "assay_type": "cell-based", "conditions": "10 μM, 1 h after 3 Gy, FITC-streptavidin (Fig. 5A left)", "procedure,_shortened": "(§1)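 Peptides at 10 μM are added to growth medium 72 h before irradiation or mock-irradiation (137Cs, 333 cGy per minute). Cells are grown on coverslips and fixed 3 min in ice-cold acetone:methanol 1:1 at set times after irradiation. They are blocked 1 h at room temperature in 5% goat serum, with primary reagents in 1% BSA overnight at 4°C and secondary reagents 1 h at room temperature. Foci are imaged by inverted fluorescence microscopy.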"}, "[6]": {"tested_on": "Phosphorylated DNA-PKcs (T2609) in KS1767 cells", "assay": "DNA-PKcs autophosphorylation", "assay_type": "cell-based, human", "conditions": "KS1767, 10 μM, 30 minutes after 3 Gy (Fig. 5B)", "procedure,_shortened": "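Peptides, penetratin-fused test or scrambled control at 10 μM, are added to standard growth medium of KS1767 Kaposi sarcoma cells 72 h before irradiation or mock-irradiation. Irradiation uses a 137Cs source at 333 cGy per minute.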"}, "KS1767 cells": {"tested_on": "KS1767 cells", "assay": "Nuclear focus formation after irradiation, DNA-PKcs +/+ cells", "assay_type": "cell-based, human", "conditions": "10 μM", "procedure,_shortened": "as §1"}, "DNA-PKcs [7]": {"target": "T1, DNA-PKcs", "assay": "DNA-PKcs kinase assay", "assay_type": "biochemical", "conditions": "for DNA-PKcs inhibition by truncated/mutant/phosphorylated peptide derivatives: alanine scanning and mutant peptides, DNA-PKcs kinase activity (Fig. 6A)"}, "DNA-PKcs [8]": {"target": "T1, DNA-PKcs", "assay": "Protease protection assay", "assay_type": "biochemical", "conditions": "10 μM, trypsin 0.01% 8 min 37°C, immunoblot (Fig. 4H)"}},
  "note": "Like-named read-outs stand apart in the source and are kept apart here.",
  "data": [
    {"molecule": "COc1cc(C=O)c([N+](=O)[O-])cc1OC", "note": "[DMNB, reference compound]", "values": [
      {"measurement": "radiosensitivity by clonogenic assay", "setting": "CAPAN1 cells [1]", "value": "increased radiosensitivity"},
      {"measurement": "residual double-strand breaks by neutral comet assay", "setting": "HCC1937 cells [2]", "value": "increased residual double-strand breaks"},
      {"measurement": "residual double-strand breaks by neutral comet assay", "setting": "CAPAN1 cells [3]", "value": "increased residual double-strand breaks"},
      {"measurement": "radiosensitivity by clonogenic assay", "setting": "HCC1937 cells [4]", "value": "increased radiosensitivity"}
    ]},
    {"molecule": "RYPAGLPFL [scrambled peptide, reference compound]", "values": [
      {"measurement": "interaction with DNA-PKcs by ELISA", "setting": "DNA-PKcs [5]", "value": "no detectable interaction"}
    ]},
    {"molecule": "GNFRYLAPP-pen", "values": [
      {"measurement": "nuclear focus formation of biotinylated peptide", "setting": "M059J cells", "value": "did not form foci"},
      {"measurement": "phosphorylated DNA-PKcs (T2609) signal after irradiation", "setting": "[6]", "value": "no signal was detected"},
      {"measurement": "radiosensitivity by clonogenic assay", "setting": "CAPAN1 cells [1]; CAPAN1 (BRCA2-null), 10 μM, 72 h pre-incubation (Fig. 5D-E)", "value": "increased radiosensitivity"},
      {"measurement": "nuclear focus formation of biotinylated peptide", "setting": "KS1767 cells; KS1767 (DNA-PKcs +/+), 1 h after 3 Gy, FITC-streptavidin (Fig. 5A left)", "value": "formed foci"},
      {"measurement": "resolution of peptide foci over time after irradiation", "setting": "KS1767 cells; KS1767, 3 Gy, majority of cells retaining foci as late as 12 hours (Fig. 5A right)", "value": "slow resolution"},
      {"measurement": "residual double-strand breaks by neutral comet assay", "setting": "HCC1937 cells [2]; HCC1937 (BRCA1-null), 10 μM, 72 h pre-incubation, 3 and 6 hours after 6 Gy (Fig. 5C)", "value": "increased residual double-strand breaks"},
      {"measurement": "residual double-strand breaks by neutral comet assay", "setting": "CAPAN1 cells [3]; CAPAN1 (BRCA2-null), 10 μM, 72 h pre-incubation, 3 and 6 hours after 6 Gy (Fig. 5C)", "value": "increased residual double-strand breaks"},
      {"measurement": "radiosensitivity by clonogenic assay", "setting": "HCC1937 cells [4]; HCC1937 (BRCA1-null), 10 μM, 72 h pre-incubation (Fig. 5D-E)", "value": "increased radiosensitivity"}
    ]},
    {"molecule": "GSFRYL", "values": [
      {"measurement": "DNA-PKcs inhibition by truncated/mutant/phosphorylated peptide derivatives", "setting": "DNA-PKcs [7]", "value": "abolished"}
    ]},
    {"molecule": "GNFRYLAPP", "values": [
      {"measurement": "phosphorylation of the peptide itself by DNA-PKcs", "setting": "DNA-PKcs [7]; Fig. 4C", "value": "not phosphorylated"},
      {"measurement": "mode of DNA-PKcs inhibition", "setting": "DNA-PKcs [7]; conclusion from binding, kinase and protease protection data", "value": "non-competitive inhibitor"},
      {"measurement": "effect on DNA-PKcs phosphorylation of its p53-derived consensus substrate", "setting": "DNA-PKcs [7]; pure DNA-PK, increasing molar ratios of peptide to substrate (Fig. 4C)", "value": "progressively inhibited"},
      {"measurement": "effect on DNA-induced protection of DNA-PKcs from trypsin digestion", "setting": "DNA-PKcs [8]", "value": "prevented the protection from trypsin digestion"},
      {"measurement": "interaction with DNA-PKcs by ELISA", "setting": "DNA-PKcs [5]", "value": "sufficient for attracting"}
    ]},
    {"molecule": "GpSFRYL", "values": [
      {"measurement": "DNA-PKcs inhibition by truncated/mutant/phosphorylated peptide derivatives", "setting": "DNA-PKcs [7]", "value": "reestablished DNA-PKcs inhibition"}
    ]}
  ]
}
